From ChEMBL document CHEMBL1150355, “Design and evaluation of a novel series of 2,3-oxidosqualene cyclase inhibitors with low systemic exposure, relationship between pharmacokinetic properties and ocular toxicity” (Bioorg Med Chem, 2008)
Activity calls are given as the source filed them. No cut-off for these calls is given here.

Columns and labels:
Lanosterol synthase = molecular target: T1, Lanosterol synthase (Homo sapiens, UniProt P48449); test: Inhibition of 2,3-oxidosqualene-lanosterol cyclase
T1 sequence (P48449 whole entry): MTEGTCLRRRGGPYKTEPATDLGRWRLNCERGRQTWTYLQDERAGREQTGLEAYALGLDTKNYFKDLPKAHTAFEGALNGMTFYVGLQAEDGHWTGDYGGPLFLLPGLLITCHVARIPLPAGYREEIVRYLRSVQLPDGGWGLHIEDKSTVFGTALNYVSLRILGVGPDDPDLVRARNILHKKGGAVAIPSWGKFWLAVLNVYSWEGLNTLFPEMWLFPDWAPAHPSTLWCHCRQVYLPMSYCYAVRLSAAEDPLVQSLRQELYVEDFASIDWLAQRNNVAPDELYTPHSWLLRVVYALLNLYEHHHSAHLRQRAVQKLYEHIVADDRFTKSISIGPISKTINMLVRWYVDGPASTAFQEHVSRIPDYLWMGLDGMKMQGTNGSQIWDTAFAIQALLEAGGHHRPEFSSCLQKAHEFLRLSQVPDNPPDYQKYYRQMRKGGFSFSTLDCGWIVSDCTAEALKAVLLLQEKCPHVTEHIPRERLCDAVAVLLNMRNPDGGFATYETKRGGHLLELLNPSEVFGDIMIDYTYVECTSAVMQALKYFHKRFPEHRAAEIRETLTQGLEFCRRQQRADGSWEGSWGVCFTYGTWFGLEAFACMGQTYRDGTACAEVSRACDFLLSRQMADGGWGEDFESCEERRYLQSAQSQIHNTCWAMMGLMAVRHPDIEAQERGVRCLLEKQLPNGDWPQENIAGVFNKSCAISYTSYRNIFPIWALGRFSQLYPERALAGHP
Method in brief: (§1)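 HepG2 cells were incubated 24 h with compound in BME with 10% fetal calf serum, then labelled with [14C]mevalonate (7.4 kBq). Lipids were extracted with heptane/isopropanol and separated by TLC. [14C]cholesterol, MES and DES were identified against standards and quantified by phosphorimaging, scoring cholesterol synthesis inhibition together with MES/DES formation.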

[1] = Metabolic stability in rat liver microsomes assessed as intrinsic clearance […]; type: ADME, Microsome
Rattus norvegicus [2] = test: Inhibition of neosynthetized cholesterol synthesis in OFA rat liver at 2 mg/kg, po after 3 hrs; type: functional
Method in brief: (§2)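 Male OFA rats dosed orally at 2 mg/kg. Sterol synthesis was labelled by ip [14C]mevalonate (370 kBq) for the final hour, giving 3 h or 8 h total exposure. Lens and liver lipids were extracted with isopropanol, separated by TLC, and cholesterol and MES radioactivity quantified by phosphorimaging. Cholesterol inhibition is relative to vehicle-treated rats, and MES as % of BIBB 515-treated rats (100%).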

Rattus norvegicus [3] = test: Induction of neosynthetized 2,3 mono-epoxysqualene synthesis in OFA rat liver at 2 mg/kg, po after 3 hrs relative to BIBB 515; type: functional; method in brief: as §2
[4] = molecular target: T2, Lanosterol synthase (Homo sapiens) (UniProt P48449); test: Inhibition of 2,3-oxidosqualene-lanosterol cyclase at 200 nM; method in brief: as §1
T2 sequence (whole entry): T1 sequence (P48449 whole entry)

Rattus norvegicus [5] = test: Inhibition of neosynthetized cholesterol synthesis in OFA rat lens at 2 mg/kg, po after 3 hrs; type: functional; settings: Lens of camera-type eye; method in brief: as §2
Rattus norvegicus [6] = test: Induction of neosynthetized 2,3 mono-epoxysqualene synthesis in OFA rat lens at 2 mg/kg, po after 3 hrs relative to BIBB 515; type: functional, Lens of camera-type eye; method in brief: as §2
Rattus norvegicus [7] = test: Inhibition of neosynthetized cholesterol synthesis in OFA rat liver at 2 mg/kg, po after 8 hrs; type: functional; method in brief: as §2
Rattus norvegicus [8] = test: Induction of neosynthetized 2,3 mono-epoxysqualene synthesis in OFA rat liver at 2 mg/kg, po after 8 hrs relative to BIBB 515; type: functional; method in brief: as §2
Rattus norvegicus [9] = test: Inhibition of neosynthetized cholesterol synthesis in OFA rat lens at 2 mg/kg, po after 8 hrs; type: functional; settings: Lens of camera-type eye; method in brief: as §2
Rattus norvegicus [10] = test: Induction of neosynthetized 2,3 mono-epoxysqualene synthesis in OFA rat lens at 2 mg/kg, po after 8 hrs relative to BIBB 515; type: functional, Lens of camera-type eye; method in brief: as §2
[11] = AUC (0 to 6 hrs) in OFA rat at 1 mg/kg, iv; type: ADME, organism-based; set-up: time < 6 hr, dose 1 mg/kg, route intravenous; settings: plasma
Method in brief: (§3)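 OFA rats (n = 10) dosed 1 mg/kg by iv bolus via penis vein in 10% DMA/90% PEG200. Plasma and tissue homogenates in borate buffer 0.1 M pH 11.5 were extracted with ethyl ether and analysed by LC. Plasma AUC was computed over 0–6 h.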

[12] = Biodistribution in OFA rat liver at 1 mg/kg, iv after 2 hrs; type: ADME, organism-based; set-up: dose 1 mg/kg, route intravenous; settings: read-out: Drug uptake; method in brief: as §3
[13] = Biodistribution in OFA rat liver at 1 mg/kg, iv after 6 hrs; type: ADME, organism-based; set-up: dose 1 mg/kg, route intravenous; settings: read-out: Drug uptake; method in brief: as §3
[14] = Biodistribution in OFA rat eyes at 1 mg/kg, iv after 2 hrs; type: ADME, organism-based; set-up: dose 1 mg/kg, route intravenous; settings: eye, read-out: Drug uptake; method in brief: as §3
[15] = Biodistribution in OFA rat eyes at 1 mg/kg, iv after 6 hrs; type: ADME, organism-based; set-up: dose 1 mg/kg, route intravenous; settings: eye, read-out: Drug uptake; method in brief: as §3

| IC50 (Lanosterol synthase) | CLint scaled [1] | Activity [4] | SMILES | inhibition in vivo at 2 mg/kg (Rattus norvegicus [2]) | Activity (Rattus norvegicus [3]) | other results |
| --- | --- | --- | --- | --- | --- | --- |
| 63 nM |  |  | O=S(=O)(NCCc1ccc(-c2ccc(CN3CCCC3)cc2)cc1)c1ccc(Cl)cc1 |  |  |  |
| 3 nM | 6 mL/min/g |  | O=C(c1ccc(Cl)cc1)N1CCN(Cc2ccc(-c3ccncc3)cc2)CC1 | 64% | 55% |  |
|  |  | inactive | O=C(c1ccc(Cl)cc1)N1CCN(Cc2ccc(-c3ccn[nH]3)cc2)CC1 |  |  |  |
|  |  | inactive | O=C(N1CCN(Cc2ccc(-n3ccnc3)cc2)CC1)C(F)(F)F |  |  |  |
| 13 nM | 1.3 mL/min/g |  | O=S(=O)(c1ccc(Cl)cc1)N1CCN(Cc2ccc(-c3ccncc3)cc2)CC1 | 66% | 45% |  |
|  |  | inactive | Cc1nc(-c2ccc(CN3CCN(C(=O)c4ccc(Cl)cc4)CC3)cc2)no1 |  |  |  |
|  | 2.3 mL/min/g |  | O=C(c1ccc(Cl)cc1)N1CCC(=Cc2ccc(C3=NCCO3)cc2)CC1 | 85% | 100% | inhibition in vivo at 2 mg/kg (Rattus norvegicus [5]): 79%; Activity (Rattus norvegicus [6]): 100%; inhibition in vivo at 2 mg/kg (Rattus norvegicus [7]): 40%; Activity (Rattus norvegicus [8]): 100%; inhibition in vivo at 2 mg/kg (Rattus norvegicus [9]): 61%; Activity (Rattus norvegicus [10]): 100%; AUC(0-t) at 6 h [11]: 1030 ng·h/mL; concentration at 2 h [12]: 301 ng/g; concentration at 6 h [13]: 169 ng/g; concentration at 2 h [14]: < 10 ng/g; concentration at 6 h [15]: < 10 ng/g |
| 28 nM | 9.9 mL/min/g |  | CN(C)Cc1ccc(-c2ccc(CCNS(=O)(=O)c3ccc(C#N)cc3)cc2)cc1 | 47% | 6% |  |
| 20 nM | 3.6 mL/min/g |  | CN(C)Cc1ccc(CN2CCN(C(=O)c3ccc(OC(F)(F)F)cc3)CC2)cc1 | 83% | 100% | inhibition in vivo at 2 mg/kg (Rattus norvegicus [5]): 64%; Activity (Rattus norvegicus [6]): 175%; inhibition in vivo at 2 mg/kg (Rattus norvegicus [7]): 69%; Activity (Rattus norvegicus [8]): 241%; inhibition in vivo at 2 mg/kg (Rattus norvegicus [9]): 66%; Activity (Rattus norvegicus [10]): 51%; AUC(0-t) at 6 h [11]: 362 ng·h/mL; concentration at 2 h [12]: 2420 ng/g; concentration at 6 h [13]: 1320 ng/g; concentration at 2 h [14]: 260 ng/g; concentration at 6 h [15]: 194 ng/g |

| SMILES | IC50 (Lanosterol synthase) | CLint scaled [1] | Activity [4] | inhibition in vivo at 2 mg/kg (Rattus norvegicus [2]) | Activity (Rattus norvegicus [3]) | other results |
| --- | --- | --- | --- | --- | --- | --- |
| Clc1ccc(CN2CCN(Cc3ccc(-c4ccncc4)cc3)CC2)cc1 | 316 nM |  |  |  |  |  |
